“And” between values parts separate entries of the source, which are not always exact repeats. Equal values may be shown once.

The values below come from publication PMC2532710 (Nucleic Acids Research, 2008).

The test system of one test is HJ substrate. The test can be described thus: 2-AP fluorescence quenching, HJ substrate. The format is binding. In short, it runs like this: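 Substrates were annealed from oligos (boiled 5 min, slow-cooled), gel-purified on native 12% PAGE and quantified spectrophotometrically. After ≥10 min equilibration, emission was read at 330–430 nm (excitation 315 nm). Adenine-substituted spectra were subtracted, and fold decrease at 370 nm was taken versus no peptide.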

Test [1] relates to central thymine bases of HJ. The note with it: bound to HJ; cited from earlier work.

Consider (WRWYCR)2 (disulfide), for which the “quenching of four central 2-AP bases” value in the test with HJ substrate (4-fold excess of peptide dimer over substrate) is “at least 1.6 fold”. In addition, the “fold decrease in 2-AP fluorescence at 370 nm” value (shortened to “fold decrease”) is reported as 1.2 fold with HJ substrate (HJ-1AP1 (central base), 0.2 μM dimer, 1:1); 1.6 fold in the test with HJ substrate (HJ-1AP1 (central base), 0.8 μM dimer, 4:1); 1.8 fold in the test with HJ substrate (HJ-1AP1 (central base), 1.6 μM dimer, 8:1); 1.3 fold in the test with HJ substrate (HJ-3AP1 (central base), 0.2 μM dimer, 1:1); 2.0 fold with HJ substrate (HJ-3AP1 (central base), 0.8 μM dimer, 4:1); 2.2 fold in the test on HJ substrate (HJ-3AP1 (central base), 1.6 μM dimer, 8:1). In addition, the “fold decrease” value was determined as 1.0 fold in the test on HJ substrate (HJ-3AP2, 0.2 μM dimer, 1:1); 1.2 fold in the test on HJ substrate (HJ-4AP1 (central base), 0.2 μM dimer, 1:1); 1.9 fold in the test on HJ substrate (HJ-4AP1 (central base), 0.8 μM dimer, 4:1); 1.8 fold in the test on HJ substrate (HJ-4AP1 (central base), 1.6 μM dimer, 8:1); 1.0 fold in the test with HJ substrate (HJ-4AP2 (central base), 0.05 μM dimer, 0.25:1); 1.2 fold in the test on HJ substrate (HJ-4AP2 (central base), 0.2 μM dimer, 1:1). Besides, the “fold decrease” value with HJ substrate (HJ-4AP2 (central base), 0.8 μM dimer, 4:1) was 2 fold and 2.0 fold; in the test on HJ substrate (HJ-4AP2 (central base), 1.6 μM dimer, 8:1), 2.2 fold; in the test on HJ substrate (HJ-4AP3, 0.05 μM dimer, 0.25:1) it was 1.0 fold; in the test on HJ substrate (HJ-4AP3, 0.2 μM dimer, 1:1) it was 1.2 fold; in the test with HJ substrate (HJ-4AP4, 0.05 μM dimer, 0.25:1) it was 1.0 fold; in the test on HJ substrate (HJ-4AP4, 0.2 μM dimer, 1:1), 1.0 fold. For the same substance, the “fold decrease” value in the test on HJ substrate (HJ-4AP4, 0.8 μM dimer, 4:1) is reported as 1.2 fold; in the test on HJ substrate (HJ-4AP4, 1.6 μM dimer, 8:1), 1.2 fold. The “quenching of 2-AP in the center of HJ and replication forks” value with HJ substrate (center of both HJ and replication forks) is “quench the fluorescence of 2-AP bases”. The “quenching of central bases, preliminary set” value in the test on HJ substrate (the eighth central base, Boldt and Segall, unpublished data, preliminary) is 1.6 X. In addition, in test [1], the “increase in KMnO4 sensitivity of central thymine bases” value is around 2 fold.
